Reference: ChEMBL document CHEMBL4732053, “Design, synthesis and structure-activity relationship study of novel urea compounds as FGFR1 inhibitors to treat metastatic triple-negative breast cancer” (Eur J Med Chem, 2021)
Activity calls are given as the source filed them. The rule behind the calls is not given here.

Columns and labels:
[1] = Drug uptake in C57 mouse brain at 10 mg/kg, ip measured after 1 hrs by LC-MS/MS analysis; format: ADME, organism-based; conditions: in vivo
How it was run: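 Eight-week-old male and female C57 mice (~20 g) received a single 10 mg/kg i.p. dose in ethanol 2.5%, DMSO 2.5%, Tween 80 5%, PEG 400 25% and PBS 65%. Brains were taken after cardiac perfusion at 0–48 h. Tissue was homogenized in PBS (1:3 w/v), extracted with acetonitrile containing internal standard, and quantified by LC-MS/MS against matrix-matched calibration curves. n = 2–4.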

MDA-MB-231 [2] = assay: Cytotoxicity against human MDA-MB-231 cells assessed as reduction in cell viability incubated for 48 hrs by MTT assay; format: functional, cell-based; conditions: MDA-MB-231, 48 h
How it was run: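 MTT assay in MDA-MB-231 cells grown in DMEM with 10% heat-inactivated FBS at 37 °C and 5% CO2. Cells were seeded at 8000 per well, left 24 h, then exposed for 48 h to 0–25 μM in DMEM with 2% FBS (final DMSO 0.1%). MTT (0.5 mg/mL) was added for 2 h, formazan was dissolved in DMSO and read at 570 nm. Runs were in triplicate and IC50 was derived from the curves.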

D(1B) dopamine receptor = D(1B) dopamine receptor (Homo sapiens, UniProt P21918); assay: Binding affinity to dopamine D5 receptor (unknown origin) at 10 uM
Chain of D(1B) dopamine receptor (P21918 whole entry): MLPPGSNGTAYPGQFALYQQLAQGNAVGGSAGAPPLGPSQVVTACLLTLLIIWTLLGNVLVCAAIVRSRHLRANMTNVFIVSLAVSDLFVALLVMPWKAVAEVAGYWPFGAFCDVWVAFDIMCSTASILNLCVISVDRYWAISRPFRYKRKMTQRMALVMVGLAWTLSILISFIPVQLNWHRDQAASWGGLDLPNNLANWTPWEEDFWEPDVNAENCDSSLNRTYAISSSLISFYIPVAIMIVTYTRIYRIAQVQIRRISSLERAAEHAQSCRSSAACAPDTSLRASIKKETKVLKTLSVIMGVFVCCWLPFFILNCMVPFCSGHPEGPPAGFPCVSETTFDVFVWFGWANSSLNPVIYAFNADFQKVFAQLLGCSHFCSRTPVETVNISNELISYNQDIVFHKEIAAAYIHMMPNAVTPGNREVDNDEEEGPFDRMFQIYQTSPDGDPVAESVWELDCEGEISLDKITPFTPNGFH
How it was run: (§1)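 Primary radioligand-binding screen by the NIMH Psychoactive Drug Screening Program. Each compound was tested at a final concentration of 10 μM in triplicate or quadruplicate, and % inhibition was recorded. Data are mean ± SEM of four independent experiments. Compounds reaching at least 50% antagonist activity went on to secondary dose-response assays.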

[3] = target: DAT (sodium-dependent dopamine transporter) (Homo sapiens, UniProt Q01959); assay: Inhibition of DAT (unknown origin) at 10 uM relative to control; how it was run: as §1
Chain of DAT (sodium-dependent dopamine transporter) (Q01959 whole entry): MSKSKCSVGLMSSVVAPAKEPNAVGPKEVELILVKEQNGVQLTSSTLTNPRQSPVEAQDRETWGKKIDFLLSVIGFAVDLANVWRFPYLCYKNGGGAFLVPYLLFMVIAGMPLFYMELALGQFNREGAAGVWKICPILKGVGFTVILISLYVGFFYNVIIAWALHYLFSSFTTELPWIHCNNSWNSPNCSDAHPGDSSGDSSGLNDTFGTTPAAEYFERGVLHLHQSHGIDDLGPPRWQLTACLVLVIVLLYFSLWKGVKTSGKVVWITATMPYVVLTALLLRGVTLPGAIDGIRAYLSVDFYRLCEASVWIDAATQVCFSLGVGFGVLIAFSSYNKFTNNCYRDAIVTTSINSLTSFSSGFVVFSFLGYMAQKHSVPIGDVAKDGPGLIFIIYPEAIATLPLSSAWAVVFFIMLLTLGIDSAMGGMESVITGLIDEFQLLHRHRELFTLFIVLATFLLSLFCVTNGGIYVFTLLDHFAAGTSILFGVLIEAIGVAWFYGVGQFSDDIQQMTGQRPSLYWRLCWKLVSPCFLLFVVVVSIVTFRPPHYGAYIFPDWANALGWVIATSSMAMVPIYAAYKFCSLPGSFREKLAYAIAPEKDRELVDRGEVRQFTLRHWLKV

D(4) dopamine receptor = target: T1, D(4) dopamine receptor (Homo sapiens, UniProt P21917); assay: Binding affinity to dopamine D4 receptor (unknown origin) at 10 uM; how it was run: as §1
T1 sequence (P21917 whole entry): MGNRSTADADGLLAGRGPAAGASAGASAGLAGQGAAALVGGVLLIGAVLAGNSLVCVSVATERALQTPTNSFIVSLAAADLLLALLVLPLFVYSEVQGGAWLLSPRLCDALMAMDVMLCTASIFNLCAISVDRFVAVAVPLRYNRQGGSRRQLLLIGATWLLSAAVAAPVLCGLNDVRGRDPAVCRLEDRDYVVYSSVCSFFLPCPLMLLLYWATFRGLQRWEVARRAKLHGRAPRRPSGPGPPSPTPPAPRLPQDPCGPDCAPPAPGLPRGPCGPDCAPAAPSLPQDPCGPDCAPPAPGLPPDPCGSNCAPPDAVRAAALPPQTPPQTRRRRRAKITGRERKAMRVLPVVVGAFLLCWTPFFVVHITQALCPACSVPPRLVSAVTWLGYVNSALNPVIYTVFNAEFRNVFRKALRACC

[4] = target: Sodium-dependent dopamine transporter (Homo sapiens, UniProt Q01959); assay: Inhibition of DAT (unknown origin)
Chain of Sodium-dependent dopamine transporter (Q01959 whole entry): as the sequence (Q01959 whole entry) above

D(3) dopamine receptor = D(3) dopamine receptor (Homo sapiens, UniProt P35462); assay: Binding affinity to dopamine D3 receptor (unknown origin) at 10 uM; format: ADME; how it was run: as §1
Chain of D(3) dopamine receptor (P35462 whole entry): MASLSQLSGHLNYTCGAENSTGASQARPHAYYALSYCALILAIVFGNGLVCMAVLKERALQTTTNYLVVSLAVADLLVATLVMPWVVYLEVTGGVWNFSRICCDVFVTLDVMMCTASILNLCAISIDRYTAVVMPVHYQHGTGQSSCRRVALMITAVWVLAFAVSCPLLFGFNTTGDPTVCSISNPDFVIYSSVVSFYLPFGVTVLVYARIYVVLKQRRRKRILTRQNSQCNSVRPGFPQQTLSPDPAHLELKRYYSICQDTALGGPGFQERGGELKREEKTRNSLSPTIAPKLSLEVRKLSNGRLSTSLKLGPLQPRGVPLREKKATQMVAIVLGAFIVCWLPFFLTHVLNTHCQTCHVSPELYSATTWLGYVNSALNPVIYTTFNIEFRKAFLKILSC

Histamine H1 receptor = Histamine H1 receptor (Homo sapiens, UniProt P35367); assay: Inhibition of H1R (unknown origin)
Chain of Histamine H1 receptor (P35367 whole entry): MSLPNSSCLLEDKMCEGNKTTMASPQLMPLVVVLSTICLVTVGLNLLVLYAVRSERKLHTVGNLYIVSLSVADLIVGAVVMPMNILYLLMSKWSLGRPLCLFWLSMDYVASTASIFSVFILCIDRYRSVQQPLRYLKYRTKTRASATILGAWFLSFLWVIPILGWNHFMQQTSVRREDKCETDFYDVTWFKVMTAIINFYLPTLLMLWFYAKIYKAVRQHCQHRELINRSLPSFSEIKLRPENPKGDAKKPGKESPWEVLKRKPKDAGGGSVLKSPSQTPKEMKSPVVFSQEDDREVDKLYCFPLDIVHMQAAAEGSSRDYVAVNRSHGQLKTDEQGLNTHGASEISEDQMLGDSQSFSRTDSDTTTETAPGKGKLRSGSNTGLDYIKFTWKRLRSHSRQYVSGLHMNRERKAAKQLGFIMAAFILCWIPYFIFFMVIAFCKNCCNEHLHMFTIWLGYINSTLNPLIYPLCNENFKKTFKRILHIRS

D(1A) dopamine receptor = D(1A) dopamine receptor (Homo sapiens, UniProt P21728); assay: Binding affinity to dopamine D1 receptor (unknown origin) at 10 uM; how it was run: as §1
Chain of D(1A) dopamine receptor (P21728 whole entry): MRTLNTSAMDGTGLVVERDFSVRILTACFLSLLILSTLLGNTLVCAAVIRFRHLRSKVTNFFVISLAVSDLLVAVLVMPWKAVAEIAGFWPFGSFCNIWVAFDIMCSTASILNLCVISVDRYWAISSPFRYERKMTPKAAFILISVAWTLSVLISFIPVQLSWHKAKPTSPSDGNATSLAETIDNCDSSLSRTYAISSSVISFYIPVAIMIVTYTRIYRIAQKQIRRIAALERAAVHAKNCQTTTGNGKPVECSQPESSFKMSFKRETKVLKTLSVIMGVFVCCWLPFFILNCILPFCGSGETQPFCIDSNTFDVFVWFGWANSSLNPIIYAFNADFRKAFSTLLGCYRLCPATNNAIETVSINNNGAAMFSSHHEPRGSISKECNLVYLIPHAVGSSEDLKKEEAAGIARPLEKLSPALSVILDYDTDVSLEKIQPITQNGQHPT

D(2) dopamine receptor = D(2) dopamine receptor (Homo sapiens, UniProt P14416); assay: Binding affinity to dopamine D2 receptor (unknown origin) at 10 uM; how it was run: as §1
Chain of D(2) dopamine receptor (P14416 whole entry): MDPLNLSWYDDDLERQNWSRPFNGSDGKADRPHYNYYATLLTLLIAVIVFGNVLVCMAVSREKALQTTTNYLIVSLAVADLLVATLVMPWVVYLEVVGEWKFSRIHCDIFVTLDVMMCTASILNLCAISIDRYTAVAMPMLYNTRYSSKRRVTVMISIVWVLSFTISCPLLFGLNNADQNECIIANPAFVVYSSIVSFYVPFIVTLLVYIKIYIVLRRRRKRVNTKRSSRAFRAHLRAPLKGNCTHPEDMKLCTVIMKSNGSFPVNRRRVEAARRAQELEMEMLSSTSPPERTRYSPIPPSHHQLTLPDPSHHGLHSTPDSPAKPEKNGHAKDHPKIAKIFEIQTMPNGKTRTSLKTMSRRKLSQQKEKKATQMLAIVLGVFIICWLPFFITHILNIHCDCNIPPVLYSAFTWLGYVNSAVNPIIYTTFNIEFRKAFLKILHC

[5] = Metabolic stability in Sprague-Dawley rat liver microsomes assessed as parent compound remaining in presence of NADPH measured up to 60 mins by LC-MS/MS analysis; format: ADME, Microsome; conditions: 1 h
How it was run: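 Pooled male Sprague-Dawley rat liver microsomes (6.2% mixture in potassium phosphate buffer) were used with an NADPH regenerating system. Compound, diluted to 5 μM before mixing, was prewarmed 10 min at 37 °C, then incubated with microsomes at 37 °C with shaking. Samples taken at 0, 5, 15, 30 and 60 min were quenched in ice-cold acetonitrile and centrifuged. Analysis was by LC-MS/MS, giving % remaining versus T0 from peak area ratios. Three independent experiments in triplicate.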

MDA-MB-231 [6] = assay: Induction of apoptosis in human MDA-MB-231 cells incubated for 48 hrs; format: functional, cell-based
MDA-MB-231 [7] = assay: Induction of apoptosis in human MDA-MB-231 cells assessed as caspase-3 cleavage; format: functional, cell-based
How it was run: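 MDA-MB-231 cells treated 48 h, lysed on ice in RIPA buffer with protease and phosphatase inhibitors, then centrifuged. Equal protein loads were run on SDS-PAGE and transferred to PVDF. Blots were probed for cleaved caspase-3 and total caspase-3 (1:1000), with β-tubulin (1:2000) as loading control. Detection used HRP chemiluminescence with goat anti-rabbit secondary, and bands were quantified by densitometry.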

MDA-MB-231 [8] = assay: Induction of apoptosis in human MDA-MB-231 cells assessed as fold increase in apoptotic index at 5 uM relative to control; format: functional
MDA-MB-231 [9] = assay: Induction of apoptosis in human MDA-MB-231 cells at 1 uM incubated for 48 hrs; format: functional, cell-based
MDA-MB-231 [10] = assay: Effect on cell cycle in human MDA-MB-231 cells at 0 to 5 uM; format: functional, cell-based; conditions: dose 0-5 µM
[11] = target: Fibroblast growth factor receptor 1 (Homo sapiens) (UniProt P11362); assay: Inhibition of FGFR1 phosphorylation in human […] cells at 3 to 6 uM incubated for 48 hrs in presence of bFGF by immunoblotting analysis; format: cell-based; conditions: MDA-MB-231, dose 3-6 µM
Chain of Fibroblast growth factor receptor 1 (Homo sapiens) (P11362 22-822 limits assumed): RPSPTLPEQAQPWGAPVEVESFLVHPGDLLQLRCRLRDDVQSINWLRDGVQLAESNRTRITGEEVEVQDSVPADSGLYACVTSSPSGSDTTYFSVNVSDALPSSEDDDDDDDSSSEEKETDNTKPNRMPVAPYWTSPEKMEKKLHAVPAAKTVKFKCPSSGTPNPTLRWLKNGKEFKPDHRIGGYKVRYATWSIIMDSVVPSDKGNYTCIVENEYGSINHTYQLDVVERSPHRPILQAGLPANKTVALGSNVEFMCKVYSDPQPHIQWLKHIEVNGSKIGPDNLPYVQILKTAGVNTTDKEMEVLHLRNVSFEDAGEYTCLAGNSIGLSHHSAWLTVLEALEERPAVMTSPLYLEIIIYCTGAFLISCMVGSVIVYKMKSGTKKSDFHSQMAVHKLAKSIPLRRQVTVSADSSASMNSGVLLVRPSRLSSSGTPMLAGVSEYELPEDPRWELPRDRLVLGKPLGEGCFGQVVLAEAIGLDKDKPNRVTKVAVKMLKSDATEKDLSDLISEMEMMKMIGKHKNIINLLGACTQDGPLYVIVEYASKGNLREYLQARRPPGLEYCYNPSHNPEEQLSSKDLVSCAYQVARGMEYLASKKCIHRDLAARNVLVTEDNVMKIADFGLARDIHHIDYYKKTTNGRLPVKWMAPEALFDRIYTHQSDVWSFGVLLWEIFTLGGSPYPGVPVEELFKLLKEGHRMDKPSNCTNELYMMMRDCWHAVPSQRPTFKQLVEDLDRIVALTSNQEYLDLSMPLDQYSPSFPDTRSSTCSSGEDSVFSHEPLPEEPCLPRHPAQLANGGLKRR
How it was run: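 MDA-MB-231 cells treated 48 h with or without bFGF, lysed in RIPA buffer with protease and phosphatase inhibitors. Equal protein loads were run on SDS-PAGE and transferred to PVDF. Blots were probed with anti-pFGFR1 (1:1000), using β-tubulin (1:2000) as loading control. Bands were detected by HRP chemiluminescence and quantified by densitometry; n = 3.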

Compound | IC50 (MDA-MB-231 [2]) [nM] | inhibition at 10 µM [3] [%] | Ki [4] [nM] | further results
O=C(NCCCCC(c1ccc(F)cc1)c1ccc(F)cc1)Nc1ccc(Cl)cc1 | 7680 | 82 | 15 | Drug uptake [1]: Active; Activity (D(1B) dopamine receptor): Not Active; Activity (D(4) dopamine receptor): Not Active; Activity (D(3) dopamine receptor): Not Active; inhibition (INH) (Histamine H1 receptor): Active; Activity (D(1A) dopamine receptor): Not Active; Activity (D(2) dopamine receptor): Not Active
Cc1ccc(NC(=O)NCCCCC(c2ccc(F)cc2)c2ccc(F)cc2)cc1C | > 20000 | 79 | 80 | –
O=C(NCCCCN(c1ccc(F)cc1)c1ccc(F)cc1)Nc1ccc(Cl)cc1 | > 20000 | 68 | 405 | –
O=C(NCCCC(c1ccc(F)cc1)c1ccc(F)cc1)Nc1ccc(Cl)c(C(F)(F)F)c1 | 3500 | 86 | 141 | –
O=C(NCCCCC(c1ccc(F)cc1)c1ccc(F)cc1)Nc1ccc(Cl)c(C(F)(F)F)c1 | 3150 | 90 | 6.5 | Stabilty [5]: Stable
O=C(NCCCCC(c1ccc(F)cc1)c1ccc(F)cc1)c1ccc(Cl)c(C(F)(F)F)c1 | 11700 | 51 | 603 | –
O=C(NCCCCC(c1ccc(F)cc1)c1ccc(F)cc1)Nc1ccc(Cl)cc1C(F)(F)F | > 20000 | 20 | – | –
CN(CCCCC(c1ccc(F)cc1)c1ccc(F)cc1)C(=O)N(C)c1ccc(Cl)c(C(F)(F)F)c1 | > 20000 | 26 | – | –
Cc1ccc(C(CCCCNC(=O)Nc2ccc(Cl)cc2)c2ccc(C)cc2)cc1 | 17900 | 59 | 535 | –
COc1ccc(C(CCCCNC(=O)Nc2ccc(Cl)c(C(F)(F)F)c2)c2ccc(OC)cc2)cc1 | 3300 | 75 | 40 | –
CN(CCCCC(c1ccc(F)cc1)c1ccc(F)cc1)C(=O)Nc1ccc(Cl)c(C(F)(F)F)c1 | 6020 | 73 | 998 | –
Cc1cc(Cl)ccc1NC(=O)NCCCCC(c1ccc(F)cc1)c1ccc(F)cc1 | > 20000 | 58 | 118 | –
O=C(NCCCCC(c1ccc(F)cc1)c1ccc(F)cc1)Nc1ccc([N+](=O)[O-])c(C(F)(F)F)c1 | 4550 | – | – | Activity (MDA-MB-231 [6]): Dose-dependent effect; Activity (MDA-MB-231 [7]): Active; Stabilty [5]: Stable; fold change (FC) (MDA-MB-231 [8]): 10.6; Activity (MDA-MB-231 [9]): Active; Activity (MDA-MB-231 [10]): inactive; inhibition [11]: Active
O=C(Nc1ccc(Cl)c(C(F)(F)F)c1)N1CCC(C(c2ccc(F)cc2)c2ccc(F)cc2)CC1 | 11400 | 52 | 1590 | –
O=C(NCCCCN(c1ccc(F)cc1)c1ccc(F)cc1)Nc1ccc(Cl)c(C(F)(F)F)c1 | 5040 | 85 | 43 | –
O=C(Nc1ccc(Cl)c(C(F)(F)F)c1)OCCCCC(c1ccc(F)cc1)c1ccc(F)cc1 | 4580 | 49 | – | –
CC(=O)Nc1cc(NC(=O)NCCCCC(c2ccc(F)cc2)c2ccc(F)cc2)ccc1Cl | 9120 | 76 | 609 | –
O=C(NCCCCCC(c1ccc(F)cc1)c1ccc(F)cc1)Nc1ccc(Cl)c(C(F)(F)F)c1 | 2570 | 77 | 399 | –
COc1ccc(C(CCCCNC(=O)Nc2ccc(Cl)c([N+](=O)[O-])c2)c2ccc(OC)cc2)cc1 | 3990 | 64 | 144 | –
